Bioassay records (PubChem BioAssay)
An excerpt weighted towards active compounds, which were near 3.7% of everything screened.
MC4R barr agon: human MC4R agonism via beta-arrestin; U2OS MC4R beta-arrestin complementation, luminescence; percent of melanotan II response, DMSO zero; activation, % at 8.9 µM; hit rate 0.98% among 360,000; AID 540308;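 active = activation above a per-plate cutoff, the mean activation of sample wells on that plate plus 3 SD, cut at about 8% in these data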
EBI2 antag: antagonists of human EBI2 receptor; EBI2 beta-arrestin recruitment, luminescence, 7a,25-OHC stimulated; AID 651636; inhibition, % at 5 µM; P32249; hit rate 0.81% among 360,000; in the data active = inhibition above about 38%;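 note: enzyme fragment complementation signal reports receptor beta-arrestin coupling in cells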
Target sequence (P32249 whole entry, looked up, the tested form may be a part): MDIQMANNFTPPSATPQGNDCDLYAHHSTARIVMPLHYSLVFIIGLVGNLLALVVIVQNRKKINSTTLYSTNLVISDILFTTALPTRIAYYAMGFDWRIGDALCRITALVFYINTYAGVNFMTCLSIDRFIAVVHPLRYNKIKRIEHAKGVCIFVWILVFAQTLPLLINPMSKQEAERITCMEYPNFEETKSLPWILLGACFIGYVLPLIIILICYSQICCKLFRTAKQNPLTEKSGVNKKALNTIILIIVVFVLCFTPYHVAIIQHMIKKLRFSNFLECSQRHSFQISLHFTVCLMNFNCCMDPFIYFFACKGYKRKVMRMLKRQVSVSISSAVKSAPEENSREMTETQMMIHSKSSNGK
MC4R antagonist: human MC4R antagonism in cAMP assay. P32245. MC4R-expressing cells, MTII-stimulated cAMP, LANCE TR-FRET. inhibition, % at 6.5 µM. hit rate 0.48% among 360,000;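 active = inhibition above its plate's cutoff, the mean of tested wells on that plate plus 3 SD, cut at about 29% in these data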
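Assay system: U2OS cells stably expressing human melanocortin 4 receptor (MC4R) / Dosing: 6.5 µM / Timing: compound 30 min, challenge 1 h, detection 1 h / Measured by: Eu-cAMP/anti-cAMP TR-FRET, emission 671 nm / Replicates: singlicate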
Granule exo inh: lytic granule exocytosis inhibition. TALL-104 LAMP-1 surface exposure, flow cytometry; cells stimulated with thapsigargin and PMA. AID 651702. hit rate 0.66% among 360,000. inhibition, % at 10 µM;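 active = inhibition above about 55%, limit read from the data; inconclusive = no clear call, values can overlap the other calls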
Myeloid diff 2: promotes myeloid progenitor differentiation | ER-HoxA9 myeloid progenitors, lysozyme-GFP differentiation, flow cytometry | calls only at 10 µM | hit rate 1% among 360,000;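 active = normalized GFP-positive differentiation at or above the plate's own cutoff, the solvent-only control mean plus 3 SD; inconclusive = no clear call, values can overlap the other calls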;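 note: cells exposed to compound for four days before flow analysis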
Granule exo CP1: blocks lytic granule exocytosis. shares compounds with Granule exo inh. TALL-104 cells, LAMP-1 externalization, flow cytometry; stimulated with PMA plus thapsigargin. inhibition, % at 10 µM. hit rate 11% among 1,500. AID 651954; in the data active = inhibition above about 60%
Hits are given with their value.

How did CCN(CC(=O)Nc1c(F)cccc1F)C(=O)c1ccc2ncsc2c1 do in these assays?
MC4R barr agon: inactive; EBI2 antag: inactive; MC4R antagonist: inactive; Granule exo inh: inactive; Myeloid diff 2: inactive

How did Cc1cc(C)n(CCc2nc(-c3ccc(C)o3)cs2)n1 do in these assays?
MC4R barr agon: inactive; EBI2 antag: inactive; MC4R antagonist: inactive; Granule exo inh: 68; Myeloid diff 2: inactive; Granule exo CP1: inactive

How did CCOc1ccc(Cl)cc1CNCCCSc1ncccn1 do in these assays?
MC4R barr agon: inactive; EBI2 antag: inactive; MC4R antagonist: inactive; Granule exo inh: inactive; Myeloid diff 2: inactive

Results for Cc1cc(Br)cc(Cl)c1OCC(=O)N1CCN(C(=O)c2ccco2)CC1 ?
MC4R barr agon: inactive; EBI2 antag: inactive; MC4R antagonist: inactive; Granule exo inh: 89.1; Myeloid diff 2: inactive; Granule exo CP1: inactive

What do the screens show for `O=C(CCl)Nc1ccc(N=Nc2ccccc2)cc1`?
MC4R barr agon: inactive; EBI2 antag: inactive; MC4R antagonist: inactive; Granule exo inh: inactive; Myeloid diff 2: inactive

Results for CC(C)c1ccc(NC(=O)[C@H](NC(=O)[C@@H]2Cc3ccccc3CN2)c2ccccc2)cc1 ?
MC4R barr agon: inactive; EBI2 antag: inactive; MC4R antagonist: inactive; Granule exo inh: 59; Myeloid diff 2: inactive; Granule exo CP1: inactive

Results for Cc1cccn2c(=O)c3cc(C(=O)NCCc4ccccc4)c(=N)n(Cc4ccco4)c3nc12 ?
MC4R barr agon: inactive; EBI2 antag: inactive; MC4R antagonist: inactive; Granule exo inh: 77.6; Myeloid diff 2: inactive; Granule exo CP1: inactive

How did CN(C)C(=O)c1ccc(NC(=O)COC(=O)C2(c3ccccc3)CCCC2)cc1 do in these assays?
MC4R barr agon: inactive; EBI2 antag: inactive; MC4R antagonist: inactive; Granule exo inh: 76.5; Myeloid diff 2: inactive; Granule exo CP1: inactive

How did CC(Nc1nc(N2CCNCC2)nc2ccccc12)c1ccccc1 (stereo not given) do in these assays?
MC4R barr agon: inactive; EBI2 antag: inactive; MC4R antagonist: inactive; Granule exo inh: 86.9; Granule exo CP1: 78.8

What do the screens show for `COc1ccc(CC(=O)Nc2cccc(C(C)=O)c2)cc1S(=O)(=O)N1CCOCC1`?
MC4R barr agon: inactive; EBI2 antag: inactive; MC4R antagonist: inactive; Granule exo inh: 100; Myeloid diff 2: inactive; Granule exo CP1: inactive

Results for CCN1C(=O)/C(=C/c2cccs2)N(C)C1=S ?
MC4R barr agon: inactive; EBI2 antag: inactive; MC4R antagonist: inactive; Granule exo inh: inactive; Myeloid diff 2: inactive

How did Cc1ccc(Cc2c(-c3ccco3)nc3c4ccccc4ccn23)cc1 do in these assays?
EBI2 antag: inactive; Granule exo inh: 58; Myeloid diff 2: inactive; Granule exo CP1: inactive

Results for COc1ccc(CNC(=O)/C=C/c2ccc(OCCCF)cc2)cc1OC ?
MC4R barr agon: inactive; EBI2 antag: inactive; MC4R antagonist: inactive; Granule exo inh: inactive; Myeloid diff 2: inactive

How did CCOC(=O)N1CCN(C(=O)c2ccccc2N(Cc2ccccc2)S(=O)(=O)c2ccccc2)CC1 do in these assays?
MC4R barr agon: inactive; EBI2 antag: inactive; MC4R antagonist: inactive; Granule exo inh: 79; Myeloid diff 2: inactive; Granule exo CP1: inactive

How did CCOC(=O)[C@@H]1[C@H]2COc3cc(OC)ccc3[C@@H]2N2C(=O)N(c3cccc(Cl)c3)C(=O)[C@@]12C do in these assays?
MC4R barr agon: inactive; EBI2 antag: inactive; MC4R antagonist: inactive; Granule exo inh: inactive; Myeloid diff 2: inactive

What do the screens show for `O=C(CCN1CCN(C(=O)c2ccccc2)CC1)c1ccc(Br)cc1`?
MC4R barr agon: inactive; EBI2 antag: inactive; MC4R antagonist: inactive; Granule exo inh: 81.6; Myeloid diff 2: inactive; Granule exo CP1: inactive

What do the screens show for `COc1ccccc1N(CC(=O)NCCc1ccccc1)C(=O)CCC(=O)Nc1cc(C)ccn1`?
MC4R barr agon: inactive; EBI2 antag: inactive; MC4R antagonist: inactive; Granule exo inh: 62.2; Myeloid diff 2: inactive; Granule exo CP1: inactive

What do the screens show for `c1ccc(-c2oc3ncnc(NCCCn4ccnc4)c3c2-c2ccccc2)cc1`?
MC4R barr agon: inactive; EBI2 antag: inactive; MC4R antagonist: inactive; Granule exo inh: inactive; Myeloid diff 2: inactive

What do the screens show for `CCN1C(=O)c2cccc3c(S(=O)(=O)N4CCCC4C(=O)O)ccc1c23` (stereo not given)?
MC4R barr agon: inactive; EBI2 antag: inactive; MC4R antagonist: inactive; Granule exo inh: 59.5; Myeloid diff 2: inactive; Granule exo CP1: inactive
